In ChEMBL document CHEMBL1828500, “Synthesis and biological evaluation of dihydroindeno and indeno [1,2-e] [1,2,4]triazolo [3,4-b] [1,3,4]thiadiazines as antimicrobial agents” (2011) one finds zone of inhibition, inhibition of growth and MIC data, which are given here for nine compounds.

Holding throughout (format): functional
In test [1] the test system is Bacillus subtilis. Kind of test: Antibacterial activity against Bacillus subtilis MTCC 121 at 2 mg/ml after 24 hrs by agar well diffusion method. The following applies: MTCC 121, 24 h, read-out: DIZ. In short, it runs like this:
(§1)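 Cultures adjusted to 0.5 McFarland and left 15 min on agar for adsorption. 8 mm wells bored and loaded with compound at 2.0 mg/mL in DMSO. Incubated 37 °C for 24 h. Growth-inhibition zone diameter (mm) read with a zone scale and reported as the average. DMSO served as negative control and ciprofloxacin as positive control.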
On the technique in general: In agar diffusion tests the substance spreads into inoculated agar from a disc or well.

The test system of test [2] is Escherichia coli. In words: Antibacterial activity against Escherichia coli MTCC 1652 at 2 mg/ml after 24 hrs by agar well diffusion method. The following applies: MTCC 1652, 24 h, read-out: DIZ. An outline of the steps: as §1
The next test relates to Aspergillus flavus. Kind of test: Antifungal activity against Aspergillus flavus assessed as inhibition of mycelial growth at 4 mg/ml after 7 days. The following applies: 168 h, read-out: GI. In short, it runs like this: (§2)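 Poisoned food method. Molds grown on Sabouraud dextrose agar at 25 °C for 7 days to provide inocula. Molten SDA (45 °C) dosed with compound at 4.0 mg/mL in DMSO, then solidified. 8 mm fungal plugs from colony margins placed centrally. Incubated 25 °C for 7 days, in triplicate. % mycelial growth inhibition calculated from colony diameters versus DMSO control. Fluconazole served as positive control.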

Test [3] has as its system Bacillus subtilis. Kind of test: Antibacterial activity against Bacillus subtilis MTCC 121 after 24 hrs by agar well diffusion method. The following applies: MTCC 121, 24 h. In short, it runs like this:
(§3)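 MIC by modified agar well diffusion. Two-fold serial dilutions (DMSO stock diluted in sterile distilled water), range 256 to 0.5, placed in wells in triplicate. Agar was pre-seeded with 100 standardized inoculum at 10⁶ cfu/mL. Incubated aerobically at 37 °C for 24 h. MIC taken as lowest concentration giving a clear zone, i.e. complete growth inhibition.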

The subject of test [4] is Escherichia coli. Kind of test: Antibacterial activity against Escherichia coli MTCC 1652 after 24 hrs by agar well diffusion method. Conditions: MTCC 1652, 24 h. In short, it runs like this: as §3
In a further test the test system is Penicillium sp. Kind of test: Antifungal activity against Penicillium sp. assessed as inhibition of mycelial growth at 4 mg/ml after 7 days. The following applies: 168 h, read-out: GI. An outline of the steps: as §2
Test [5] deals with Staphylococcus aureus. Kind of test: Antibacterial activity against Staphylococcus aureus MTCC 96 after 24 hrs by agar well diffusion method. Conditions: MTCC 96, 24 h. An outline of the steps:
as §3

Test [6] has as its system Pseudomonas aeruginosa. In words: Antibacterial activity against Pseudomonas aeruginosa MTCC 741 after 24 hrs by agar well diffusion method. Conditions: MTCC 741, 24 h. An outline of the steps:
as §3

Test [7] relates to Pseudomonas aeruginosa. Kind of test: Antibacterial activity against Pseudomonas aeruginosa MTCC 741 at 2 mg/ml after 24 hrs by agar well diffusion method. Conditions: MTCC 741, 24 h, read-out: DIZ. An outline of the steps:
as §1

Test [8] concerns Staphylococcus aureus. In words: Antibacterial activity against Staphylococcus aureus MTCC 96 at 2 mg/ml after 24 hrs by agar well diffusion method. The following applies: MTCC 96, 24 h, read-out: DIZ. An outline of the steps: as §1
A further test relates to Aspergillus niger. Kind of test: Antifungal activity against Aspergillus niger assessed as inhibition of mycelial growth at 4 mg/ml after 7 days. The following applies: 168 h, read-out: GI. In short, it runs like this: as §2

In brackets after ≈: the same amount, converted by molar mass.

Regarding `Cc1cccc2c1CC1Sc3nncn3N=C21` (centres undefined), the zone of inhibition at 2000 µg/mL in the test with Bacillus subtilis [1] was 30.6 mm; in the test on Escherichia coli [2], 22.3 mm; in the test with Pseudomonas aeruginosa [7], 20.3 mm; in the test with Staphylococcus aureus [8] it was 26.3 mm. The inhibition of growth at 4000 µg/mL with Aspergillus flavus was 65.5%; in the test with Penicillium sp., 62.5%; in the test on Aspergillus niger, 63.3%. The MIC (as a rule, the smallest concentration in the dilution series that meets the test's criterion for growth inhibition) is 2 mg/L (≈ 8.25 µM) against Bacillus subtilis [3], 32 mg/L (≈ 132 µM) in the test with Escherichia coli [4], 8 mg/L (≈ 33 µM) in the test with Staphylococcus aureus [5] and 32 mg/L (≈ 132 µM) in the test with Pseudomonas aeruginosa [6].
With `CCc1nnc2n1N=C1c3ccccc3CC1S2` (centres undefined), the zone of inhibition at 2000 µg/mL was found to be 21.6 mm in the test with Bacillus subtilis [1], 18.3 mm with Escherichia coli [2], 16 mm in the test on Pseudomonas aeruginosa [7] and 25.3 mm in the test on Staphylococcus aureus [8]. For the same compound, the inhibition of growth at 4000 µg/mL in the test with Aspergillus flavus was found to be 55.5%; in the test on Penicillium sp., 57.7%; in the test with Aspergillus niger, 58.8%. In addition, the MIC was determined as 32 mg/L (≈ 125 µM) against Bacillus subtilis [3], 64 mg/L (≈ 250 µM) in the test on Escherichia coli [4], 16 mg/L (≈ 62.4 µM) in the test with Staphylococcus aureus [5] and 128 mg/L (≈ 499 µM) against Pseudomonas aeruginosa [6].
In the case of `Cc1cccc2c1CC1Sc3nnc(C)n3N=C21` (centres undefined), the zone of inhibition at 2000 µg/mL with Bacillus subtilis [1] was 31.3 mm; with Escherichia coli [2], 20.6 mm; with Pseudomonas aeruginosa [7], 18.6 mm; with Staphylococcus aureus [8] it was 27.6 mm. Further, the values for the inhibition of growth at 4000 µg/mL in the test on Aspergillus flavus, with Penicillium sp. and in the test on Aspergillus niger were 68.8%, 67.7% and 67.7%, respectively. In addition, the minimal inhibitory concentration (MIC) with Bacillus subtilis [3] came out at 2 mg/L (≈ 7.8 µM); with Escherichia coli [4], 64 mg/L (≈ 250 µM); in the test with Staphylococcus aureus [5], 8 mg/L (≈ 31.2 µM); with Pseudomonas aeruginosa [6], 64 mg/L (≈ 250 µM).
Take `CCc1nnc2sc3cc4c(C)cccc4c-3nn12`: the zone of inhibition at 2000 µg/mL with Bacillus subtilis [1] is 23 mm; in the test with Escherichia coli [2] it was 19.3 mm; in the test on Pseudomonas aeruginosa [7], 17.3 mm; with Staphylococcus aureus [8], 21.6 mm. Also, the inhibition of growth at 4000 µg/mL in the test on Aspergillus flavus was found to be 62.5%; in the test with Penicillium sp., 63.3%; in the test on Aspergillus niger it was 65.5%. The minimum inhibitory concentration (MIC) was 32 mg/L (≈ 119 µM) against Bacillus subtilis [3], 64 mg/L (≈ 238 µM) against Escherichia coli [4], 32 mg/L (≈ 119 µM) in the test on Staphylococcus aureus [5] and 64 mg/L (≈ 238 µM) with Pseudomonas aeruginosa [6].
On to `CCCc1nnc2sc3cc4c(C)cccc4c-3nn12`, for which the zone of inhibition at 2000 µg/mL in the test with Bacillus subtilis [1] was 18.6 mm; in the test with Escherichia coli [2], 15.6 mm; in the test with Pseudomonas aeruginosa [7] it was 14.3 mm; in the test on Staphylococcus aureus [8] it was 16.3 mm. Moreover, the results for the inhibition of growth at 4000 µg/mL in the test with Aspergillus flavus, in the test with Penicillium sp. and with Aspergillus niger were 65.5%, 65.5% and 68.8%, respectively. For the same compound, the minimal inhibitory concentration (MIC) against Bacillus subtilis [3] turned out to be 64 mg/L (≈ 227 µM); against Escherichia coli [4], 128 mg/L (≈ 453 µM); in the test with Staphylococcus aureus [5], 128 mg/L (≈ 453 µM); against Pseudomonas aeruginosa [6] it was 256 mg/L (≈ 907 µM).
On to `CCCc1nnc2sc3cc4ccccc4c-3nn12`, for which the zone of inhibition at 2000 µg/mL in the test with Bacillus subtilis [1] was found to be 24.3 mm; in the test with Escherichia coli [2], 18.6 mm; in the test with Pseudomonas aeruginosa [7], 16.3 mm; in the test on Staphylococcus aureus [8], 25.6 mm. The inhibition of growth at 4000 µg/mL with Aspergillus flavus was found to be 48.8%; with Penicillium sp., 47.7%; in the test with Aspergillus niger it was 51.1%. For the same compound, the MIC against Bacillus subtilis [3] is 16 mg/L (≈ 59.6 µM); against Escherichia coli [4], 64 mg/L (≈ 238 µM); against Staphylococcus aureus [5] it was 16 mg/L (≈ 59.6 µM); in the test on Pseudomonas aeruginosa [6] it was 128 mg/L (≈ 477 µM).
`Cc1cccc2c1CC1Sc3nnc(-c4ccccc4)n3N=C21` (centres undefined): the zone of inhibition at 2000 µg/mL was 21.6 mm in the test on Bacillus subtilis [1], 17.3 mm in the test with Escherichia coli [2], 15.6 mm in the test with Pseudomonas aeruginosa [7] and 22.3 mm with Staphylococcus aureus [8]. In addition, the inhibition of growth at 4000 µg/mL in the test on Aspergillus flavus worked out at 58.8%; with Penicillium sp. it was 60%; with Aspergillus niger it was 55.5%. The MIC was 32 mg/L (≈ 101 µM) in the test on Bacillus subtilis [3], 128 mg/L (≈ 402 µM) in the test with Escherichia coli [4], 32 mg/L (≈ 101 µM) in the test with Staphylococcus aureus [5] and 128 mg/L (≈ 402 µM) with Pseudomonas aeruginosa [6].
In the case of `CCCc1nnc2n1N=C1c3cccc(C)c3CC1S2` (centres undefined), the zone of inhibition at 2000 µg/mL in the test on Bacillus subtilis [1] amounted to 21.6 mm; in the test on Escherichia coli [2], 19.3 mm; in the test on Pseudomonas aeruginosa [7], 17.6 mm; in the test on Staphylococcus aureus [8], 25.3 mm. Moreover, the values for the inhibition of growth at 4000 µg/mL in the test with Aspergillus flavus, with Penicillium sp. and in the test with Aspergillus niger were 55.5%, 61.1% and 58.8%, respectively. The MIC in the test on Bacillus subtilis [3] came to 32 mg/L (≈ 113 µM); in the test on Escherichia coli [4], 64 mg/L (≈ 225 µM); in the test on Staphylococcus aureus [5], 16 mg/L (≈ 56.3 µM); in the test with Pseudomonas aeruginosa [6] it was 64 mg/L (≈ 225 µM).
For the compound `Cc1cccc2c3nn4c(-c5ccccc5)nnc4sc-3cc12`, the zone of inhibition at 2000 µg/mL in the test with Bacillus subtilis [1] turned out to be 22.6 mm; with Escherichia coli [2] it was 15.6 mm; with Pseudomonas aeruginosa [7], 15.3 mm; in the test on Staphylococcus aureus [8], 18.6 mm. Besides, the inhibition of growth at 4000 µg/mL in the test on Aspergillus flavus amounted to 51.1%; with Penicillium sp., 48.8%; with Aspergillus niger it was 55.5%. Also, the MIC amounted to 32 mg/L (≈ 101 µM) in the test with Bacillus subtilis [3], 128 mg/L (≈ 405 µM) in the test on Escherichia coli [4], 64 mg/L (≈ 202 µM) in the test on Staphylococcus aureus [5] and 128 mg/L (≈ 405 µM) against Pseudomonas aeruginosa [6].
